ChEMBL document CHEMBL1153556, “Antiplasmodial activity of [(aryl)arylsulfanylmethyl]Pyridine” (Antimicrob Agents Chemother, 2008)
Activity calls are given as the source filed them. The rule behind the calls is not given here.

What was measured:
[1] = target: T1, Histidine-rich protein PFHRP-II (Plasmodium falciparum, UniProt P05227); assay: Inhibition of hemozoin formation after 48 hrs in chloroquine-sensitive Plasmodium falciparum NF54; type: functional
T1 sequence (P05227 whole entry): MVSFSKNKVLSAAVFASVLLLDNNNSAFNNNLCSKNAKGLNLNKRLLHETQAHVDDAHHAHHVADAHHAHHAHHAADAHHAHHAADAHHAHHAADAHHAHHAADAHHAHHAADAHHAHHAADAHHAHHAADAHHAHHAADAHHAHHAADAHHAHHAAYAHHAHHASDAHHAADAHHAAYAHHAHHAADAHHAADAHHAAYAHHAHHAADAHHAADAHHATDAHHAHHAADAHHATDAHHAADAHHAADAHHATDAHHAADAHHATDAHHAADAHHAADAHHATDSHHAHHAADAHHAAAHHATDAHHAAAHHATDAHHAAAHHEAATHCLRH
Summary of the method: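 P. falciparum NF54 culture (5% parasitemia) was ring-synchronized with 5% d-sorbitol, then exposed to graded drug concentrations for 48 h. Parasites were freed with saponin, sonicated and washed with 2% SDS. The pellet was digested overnight at 37°C with proteinase K (2 μg/ml) in Tris/SDS/CaCl2 and treated with 6 M urea for 3 h. After further SDS washes, hemozoin was dissolved in 20 mM NaOH/2% SDS and read at 400 nm.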

Plasmodium falciparum [2] = assay: Antiplasmodial activity after 48 hrs against chloroquine-sensitive Plasmodium falciparum NF54 by [3H]hypoxanthine uptake; type: functional, organism-based
Summary of the method: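 Ring-stage cultures were synchronized with 5% d-sorbitol. At 0.5 to 1% parasitemia they were grown in multiwell plates (200 μl/well) across a range of concentrations, with chloroquine as positive control. After 48 h, [3H]hypoxanthine (0.7 μCi/well) was added and culture continued 48 h. Parasites were washed in PBS, dissolved in 3 N NaOH (37°C, 6 h) and counted by β-counter. IC50 reported as mean ± SEM.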

Plasmodium yoelii [3] = assay: Inhibition of hemozoin formation after 48 hrs in multi drug-resistant Plasmodium yoelii
Plasmodium falciparum [4] = assay: Antiplasmodial activity as increased heme accumulation after 48 hrs against chloroquine-sensitive Plasmodium falciparum NF54 at 10-100 uM by spectrophotometry; type: functional, organism-based
Summary of the method: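 Cultures were exposed to a range of concentrations for 48 h, then pelleted and washed in PBS. Each pellet was solubilized in 1 ml concentrated formic acid. Heme was read at 398 nm (ε = 1.56 × 10^5 M−1 cm−1) and expressed as nmol/mg cell protein.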

Plasmodium falciparum [5] = assay: Induction of oxidative stress as decreased glutathione after 48 hrs in chloroquine-sensitive Plasmodium falciparum NF54 by TCA assay; type: functional, organism-based
Summary of the method: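 Parasites at 4% parasitemia were treated 48 h, then isolated and sonicated in 20 mM ice-cold EDTA. The lysate was deproteinized with equal-volume 10% TCA, and the supernatant mixed with 0.8 M Tris-HCl pH 9 containing 20 mM DTNB. A412 was read against a GSH standard and expressed as % of control.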

Plasmodium falciparum [6] = assay: Induction of oxidative stress as lipid peroxide formation after 48 hrs in chloroquine-sensitive Plasmodium falciparum NF54; type: functional, organism-based
Summary of the method: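 Ring-synchronized culture (4% parasitemia) was treated 48 h, and parasites were isolated and lysed in PBS. Lysate was heated with TCA–thiobarbituric acid in 1 N HCl at 100°C for 15 min, cooled and centrifuged. A535 of the supernatant was read against a tetraethoxypropane standard, expressed as nmol/mg lysate protein.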

Plasmodium falciparum [7] = assay: Induction of oxidative stress as increased H2O2 formation after 48 hrs in chloroquine-sensitive Plasmodium falciparum NF54 by spectrofluorimetry; type: functional, organism-based
Summary of the method: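 Parasites at 4% parasitemia were treated 48 h, then loaded 30 min with 10 μM 2′,7′-dichlorofluorescein diacetate. They were isolated and lysed by mild sonication at 4°C. Dichlorofluorescein fluorescence was read at ex 502/em 523 nm and expressed as intensity/mg lysate protein.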

Plasmodium falciparum [8] = assay: Induction of oxidative stress as increased hydroxyl radical formation after 48 hrs in chloroquine-sensitive Plasmodium falciparum NF54 by fast blue BB assay; type: functional, organism-based
Summary of the method: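 Ring/early-trophozoite culture (2% parasitemia) was grown 48 h with compound plus 20 μl of 25% DMSO as ·OH trap, re-dosed at each daily medium change; a parasite-only control had neither. Isolated parasites were lysed in water, and methanesulfinic acid from the DMSO–·OH reaction was extracted for quantitation.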

Plasmodium yoelii [9] = assay: Antiplasmodial activity as decreased mitochondrial transmembrane potential after 1 hrs against multi drug-resistant Plasmodium yoelii trophozoite infected Swiss mice (Mus musculus) erythrocytes at 10 uM by JC1 uptake; type: functional, organism-based
Plasmodium falciparum [10] = assay: Antiplasmodial activity after 48 hrs against chloroquine-sensitive Plasmodium falciparum NF54 by [3H]hypoxanthine uptake in presence of PBN; type: functional, organism-based
Summary of the method: (§1)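 Cultures at 4% parasitemia received test compound at 40 μM for 48 h, plus the ·OH scavenger PBN (40 mM) or mannitol (10 mM). Growth was read as [3H]hypoxanthine incorporation, β-counting, n = 6, mean ± SEM.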

Plasmodium falciparum [11] = assay: Antiplasmodial activity after 48 hrs against chloroquine-sensitive Plasmodium falciparum NF54 by [3H]hypoxanthine uptake in presence of mannitol; type: functional, organism-based; summary of the method: as §1
Plasmodium falciparum [12] = assay: Antiplasmodial activity as parasite growth after 24 hrs against chloroquine-sensitive Plasmodium falciparum NF54 infected human B+ erythrocytes at <40 uM 24 hrs preinfection by [3H]hypoxanthine uptake; type: functional, organism-based
Summary of the method: (§2)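 Uninfected human B+ RBC at 5% hematocrit were preincubated 24 h in CRPMI with compound up to 40 μM; DMSO served as control. Cells were washed three times, then inoculated with trophozoite-rich parasitized RBC (4 to 5% parasitemia). After one intraerythrocytic cycle, [3H]hypoxanthine (0.7 μCi/well) was added for 24 h. Cells were filter-harvested and counted (cpm), n = 6.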

MCF7 [13] = assay: Cytotoxicity against human MCF7 cells assessed as cell viability at 10 to 1000 uM after 24 hrs by MTT assay; type: cell-based; conditions: mcf7, 24 h
Plasmodium yoelii [14] = assay: Antiplasmodial activity as reduced parasitaemia at day 4 against multi drug-resistant Plasmodium yoelii infected BALB/c mice (Mus musculus) at 10 mg/kg intraperitoneal dose 6 hrs post infection and daily for 3 days by Giemsa stain; type: functional; parameters: scale not given: the % may be the effect or the level left
Summary of the method: (§3)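 BALB/c mice (22 ± 2 g), five per group, infected intraperitoneally on day 0 with 10^5 parasitized RBC of P. yoelii resistant to chloroquine, mefloquine and halofantrine. Dosing was intraperitoneal in groundnut oil (0.2 ml), starting 6 h after inoculation and given once daily on days 0–3. Parasitemia was read on Giemsa thin smears on day 4. Group means gave % suppression [(C−T)/C]×100 against vehicle controls; α-β-arteether served as the positive control.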

Plasmodium yoelii [15] = assay: Antiplasmodial activity as reduced parasitaemia at day 4 against multi drug-resistant Plasmodium yoelii infected BALB/c mice (Mus musculus) at 25 mg/kg intraperitoneal dose 6 hrs post infection and daily for 3 days by Giemsa stain; type: functional; parameters: scale not given: the % may be the effect or the level left; summary of the method: as §3
Plasmodium yoelii [16] = assay: Antiplasmodial activity as reduced parasitaemia at day 4 against multi drug-resistant Plasmodium yoelii infected BALB/c mice (Mus musculus) at 50 mg/kg intraperitoneal dose 6 hrs post infection and daily for 3 days by Giemsa stain; type: functional; parameters: scale not given: the % may be the effect or the level left; summary of the method: as §3
[17] = target: T2, Histidine-rich protein PFHRP-II (Plasmodium falciparum) (UniProt P05227); assay: Inhibition of hemozoin formation after 48 hrs against chloroquine-sensitive Plasmodium falciparum NF54 at 10 to 100 uM by spectrophotometry; type: functional
T2 sequence (whole entry): T1 sequence (P05227 whole entry)
Summary of the method: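 Ring-synchronized culture (5% parasitemia, sorbitol) was treated 48 h across a concentration range. Parasites were saponin-isolated and sonicated, and the pellet washed in 2% SDS. It was digested with proteinase K (2 μg/ml, 37°C overnight), treated with 6 M urea for 3 h, and washed in SDS. Hemozoin was dissolved in 20 mM NaOH/2% SDS and read at 400 nm.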

MCF7 [18] = assay: Cytotoxicity against human MCF7 cells assessed as cell viability after 24 hrs by MTT assay; type: cell-based; conditions: MCF7, 24 h
Plasmodium falciparum [19] = assay: Antiplasmodial activity as parasite invasion after 24 hrs against chloroquine-sensitive Plasmodium falciparum NF54 infected human B+ erythrocytes at <40 uM 24 hrs preinfection by [3H]hypoxanthine uptake; type: functional, organism-based; summary of the method: as §2
Heme = assay: Binding affinity to heme by optical difference spectroscopy
Summary of the method: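 Heme in 100 mM acetate buffer pH 5.2 at 25 ± 1°C, 1-cm quartz cell, was titrated with successive additions of compound (5 to 40 μM). Soret and difference spectra were recorded after each addition. KD came from a double-reciprocal plot of 1/ΔA362 against 1/[ligand]; mean ± SEM.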

[20] = Selectivity index ratio of IC50 for human MCF7 cells to IC50 for chloroquine-sensitive Plasmodium falciparum NF54; type: functional
Summary of the method: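 Selectivity index = MCF-7 MTT IC50 divided by P. falciparum NF-54 [3H]hypoxanthine-uptake IC50.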

Plasmodium yoelii [21] = assay: Antiplasmodial activity as reduced parasitaemia at day 4 against multi drug-resistant Plasmodium yoelii infected BALB/c mice (Mus musculus) at 100 mg/kg intraperitoneal dose 6 hrs post infection and daily for 3 days by Giemsa stain; type: functional; parameters: scale not given: the % may be the effect or the level left; summary of the method: as §3

SMILES	IC50 [1] [µM]	IC50 (Plasmodium falciparum [2]) [µM]	IC50 (Plasmodium yoelii [3]) [µM]	Activity (Plasmodium falciparum [5])	Activity (Plasmodium falciparum [6])	Activity (Plasmodium falciparum [7])	Activity (Plasmodium falciparum [8])	Activity (MCF7 [13])	Activity (Plasmodium yoelii [15]) [%]	Activity (Plasmodium yoelii [16]) [%]	Activity [17]	IC50 (MCF7 [18]) [µM]	Kd (Heme) [µM]	other results
COc1ccc(C(Sc2ccc(Cl)cc2)c2cccnc2)cc1 (stereo not drawn)	40	12	40	–	–	–	–	–	–	–	–	–	–	–
COc1ccc(C(Sc2ccc3ccccc3c2)c2cccnc2)cc1 (stereo not drawn)	–	4	–	Dose-dependent effect	Dose-dependent effect	Dose-dependent effect	Dose-dependent effect	Non-toxic	65	85	Dose-dependent effect	650	–	Activity (Plasmodium falciparum [4]): Active; Activity (Plasmodium yoelii [9]): Active; Activity (Plasmodium falciparum [10]): inactive; Activity (Plasmodium falciparum [11]): inactive; Activity (Plasmodium falciparum [12]): inactive; Activity (Plasmodium yoelii [14]): 40%; Activity (Plasmodium falciparum [19]): inactive
CCCCCC[C@H]1C(=O)O[C@H](C)[C@H](NC(=O)c2cccc(NC=O)c2O)C(=O)O[C@@H](C)[C@@H]1OC(=O)CC(C)C	–	–	–	–	–	–	–	–	–	–	–	–	–	Activity (Plasmodium yoelii [9]): Active
COc1ccc(C(Sc2nc3ccccc3s2)c2cccnc2)cc1 (stereo not drawn)	35	12	40	–	–	–	–	–	–	–	–	–	14	–
COc1ccc(C(Sc2ccc(C)cc2)c2ccccn2)cc1 (stereo not drawn)	–	20	–	–	–	–	–	–	–	–	–	–	–	–
COc1ccc(C(Sc2ccc(C)cc2)c2cccnc2)cc1 (stereo not drawn)	40	20	20	–	–	–	–	–	–	–	–	–	12	–
COc1ccc(C(Sc2ccccc2)c2cccnc2)cc1 (stereo not drawn)	11	5	18	Dose-dependent effect	Dose-dependent effect	Dose-dependent effect	Dose-dependent effect	Non-toxic	30	60	Dose-dependent effect	1000	20	%max (Plasmodium falciparum [4]): Active; Ratio IC50 [20]: 200; Activity (Plasmodium yoelii [14]): 20%
COc1ccc(C(Sc2ccccc2C)c2cccnc2)cc1 (stereo not drawn)	16	8	26	Dose-dependent effect	Dose-dependent effect	Dose-dependent effect	Dose-dependent effect	Non-toxic	30	50	Dose-dependent effect	1000	26	Activity (Plasmodium falciparum [4]): Active; Activity (Plasmodium falciparum [12]): inactive; Ratio IC50 [20]: 125; Activity (Plasmodium yoelii [21]): 80%
